# Measurements published in article PMC12783166 (Clinical Pharmacokinetics, 2025).
# Where “and” joins values, the source holds several entries; their conditions need not be identical. Equal values may be shown once. Entries after “also recorded” stand apart in the source; their conditions may differ.
# What was measured:
# [1] = Phase 1 population PK model; format: in vivo, human; conditions: Phase 1 Model
# [2] = Phase 3 population PK model; format: in vivo, human
# Summary of the method: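 Nonlinear mixed-effects model fitted by FOCE with interaction to pooled plasma and dried-blood-spot LC-MS/MS concentrations from 12 phase 1, 1 phase 2b/3 and 1 phase 3 study (healthy participants and migraine patients, single/multiple oral doses). Plasma LLOQ 0.1 or 1.0 ng/mL, DBS 2.5 ng/mL. Below-LLOQ samples and |CWRES| > 6 excluded. Log-normal IIV. Covariates added stepwise (ΔOFV 6.63, P < 0.01).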
# [3] = Covariate evaluation of model-predicted 60 mg steady-state exposures; format: in vivo, human
# Summary of the method: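 Final population model predicted steady-state AUC24 and Cmax for 60 mg once daily in EM phase 2b/3, EM phase 3 and CM phase 3 patients. Covariates included renal function, age, sex, weight, race and comedication with BCRP inhibitors, BCRP substrates or statins. Each subgroup is given as a geometric mean ratio with 95% CI against its reference group.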
# [4] = tested on: calcitonin gene-related peptide receptor; conditions: plasma concentration threshold; cited from earlier work
# [5] = tested on: cytochrome P450 3A4 (CYP3A4); conditions: cited from earlier work
# BCRP = conditions: cited from earlier work
# OATP1B1 = conditions: cited from earlier work
# OATP1B3 = conditions: cited from earlier work
# OAT1 = conditions: cited from earlier work
# [6] = Phase 3 Model, fractional covariate effect
# [7] = Phase 3 Model, multiple rifampin doses and a single atogepant dose
# [8] = Phase 3 Model, proportional residual error
# [9] = Phase 3 Model, single-dose atogepant and single-dose rifampin
# [10] = model-predicted steady state, 60 mg daily
structure (smiles),measurement,setting,value
"C[C@@H]1[C@H](c2c(F)ccc(F)c2F)C[C@H](NC(=O)c2cnc3c(c2)C[C@@]2(C3)C(=O)Nc3ncccc32)C(=O)N1CC(F)(F)F [atogepant, Atogepant]",Famotidine pre-treatment on Frel,[1]; fractional covariate effect,−0.15
same,Famotidine pre-treatment on ka,[1]; fractional covariate effect,−0.51
same,Formulation 2 tablet effect on ka,[1]; fractional covariate effect,−0.44
same,Formulation 2 tablet on Frel,[1]; fractional covariate effect,−0.17
same,Formulation 4 tablet effect on ka,[1]; fractional covariate effect,−0.42
same,Oral solution on Frel,[1]; fractional covariate effect,−0.67
same,Absorption rate constant [ka (/h)],[1]; healthy participants,2.44 h⁻¹
same,Apparent clearance healthy participants [CL/F (L/h)],[1]; healthy participants,19.82 L/h
same,Lag time [ALAG (h)],[1]; healthy participants,0.30 h
same,Exponential dose effect on ka,[1]; power exponent,−0.41
same,σprop,[1]; proportional residual error,0.12
same,ω^2CL/F,[1]; variance of IIV,0.151
same,ω^2Q/F,[1]; variance of IIV,0.197
same,ω^2V1/F,[1]; variance of IIV,0.136
same,ω^2V2/F,[1]; variance of IIV,0.422
same,ω^2ka,[1]; variance of IIV,0.537
same,Blood concentrations as percentage of those in plasma,[2]; Phase 3 Model,57.3%
same,Blood-plasma ratio,[2]; Phase 3 Model,0.573
same,Effect of concomitant statins on CL/F and Frel,[2]; Phase 3 Model,not found to have a significant effect
same,Fraction zero-order absorption (Fk0),[2]; Phase 3 Model,0.693
same,Frel at the 60-mg dose compared with the 10-mg dose,[2]; Phase 3 Model,approximately 1.24 fold
same,Higher Frel with coadministration of itraconazole,[2]; Phase 3 Model,1.95 fold
same,IIV on CL/F,[2]; Phase 3 Model,15.6 % CV
same,IIV on Frel,[2]; Phase 3 Model,48.4 % CV
same,IIV on Q/F,[2]; Phase 3 Model,68.6 % CV
same,IIV on Tk0,[2]; Phase 3 Model,40.4 % CV
same,IIV on V2/F,[2]; Phase 3 Model,77.5 % CV
same,IOV on Frel,[2]; Phase 3 Model,19.3 % CV
same,Duration zero-order absorption [Tk0 (h)],"[2]; Phase 3 Model, 60 mg reference dose",0.908 h
same,Residual variability error term,"[2]; Phase 3 Model, CGP-PK-02",22.8 % CV
same,Residual variability error term,"[2]; Phase 3 Model, EM phase 2b/3 study",58.5 % CV
same,Lower CL/F with coadministration of quinidine,"[2]; Phase 3 Model, P-gp inhibitor",28.5%
same,Residual variability error term,"[2]; Phase 3 Model, all phase 1 studies except CGP-PK-02",30.7 % CV
same,"CovQ/F,V2/F","[2]; Phase 3 Model, covariance of IIV",0.422
same,Food effect on ALAG,[2]; [6],0.672
same,Itraconazole effect on Frel,[2]; [6],0.949
same,Rifampin effect on Frel after first dose,[2]; [6],1.42
same,Rifampin effect on Frel following multiple doses,[2]; [6],−0.248
same,Apparent clearance healthy participants [CL/F (L/h)],"[2]; Phase 3 Model, healthy participants",22.9 L/h
same,Absorption lag time following a high-fat meal,"[2]; Phase 3 Model, high-fat meal",0.46 h
same,Decrease of Frel with multiple rifampin doses,[2]; [7],24.8%
same,Increase of CL/F with multiple rifampin doses,[2]; [7],1.82 fold
same,Apparent clearance patients [CL/F (L/h)],"[2]; Phase 3 Model, patients with EM",17.4 L/h
same,CL/F lower in patients than in healthy participants,"[2]; Phase 3 Model, patients with EM vs healthy participants",23.7%
same,Residual variability error term,"[2]; Phase 3 Model, phase 3 studies",49.1 % CV
same,Exponential weight effect on V1/F,"[2]; Phase 3 Model, power exponent, body weight/76.8 kg",0.411
same,Exponential dose effect on Frel,"[2]; Phase 3 Model, power exponent, dose/60 mg",0.119
same,σprop,[2]; [8],0.307
same,σprop (ADVANCE and PROGRESS studies),[2]; [8],0.491
same,σprop (study CGP-MD-01),[2]; [8],0.585
same,σprop (study CGP-PK-02),[2]; [8],0.228
same,Lower CL/F with severe hepatic impairment,"[2]; Phase 3 Model, relative to normal liver function or mild or moderate hepatic impairment",36.6%
same,Higher Frel with single-dose rifampin,[2]; [9],2.4 fold
same,Lower CL/F with single-dose rifampin,[2]; [9],~ 13% and 12.8%
same,Lower CL/F with coadministration of itraconazole,"[2]; Phase 3 Model, strong CYP3A4 inhibitor",66.2%
same,ω^2CL/F,"[2]; Phase 3 Model, variance of IIV",0.0243
same,ω^2Frel,"[2]; Phase 3 Model, variance of IIV",0.234
same,ω^2Q/F,"[2]; Phase 3 Model, variance of IIV",0.471
same,ω^2V2/F,"[2]; Phase 3 Model, variance of IIV",0.601
same,ω^2tk0,"[2]; Phase 3 Model, variance of IIV",0.163
same,ω^2IOVFrel,"[2]; Phase 3 Model, variance of IOV",0.0373
same,Lag time [ALAG (h)],"[2]; Phase 3 Model, without food",0.276 h
same,Vd/F,"[2]; human, plasma, oral",86.1 L
same,Effect of mild or moderate renal impairment on atogepant PK,[3]; model-predicted,no clinically relevant effect
same,Change of Cmax with BCRP inhibitors,[3]; [10],No change; also recorded: no impact
same,Decrease of AUC24 with use of BCRP inhibitors,[3]; [10],1%
same,Decrease of AUC24 with use of BCRP substrates,[3]; [10],3%
same,Decrease of Cmax with use of BCRP substrates,[3]; [10],3%
same,Increase of AUC24 with use of statins,[3]; [10],14%
same,Increase of Cmax with use of statins,[3]; [10],13%
same,"Effect of age, BCRP inhibitors, BCRP substrates, statins, body weight, race, renal function and sex on steady-state AUC24 and Cmax","[3]; model-predicted, 60 mg daily, compared with reference groups",< 20%
same,EC90 (effective concentration that results in 90% inhibition of the CGRP receptor),[4],8.4 ng/mL
same,Metabolizing enzyme,[5],primarily metabolized by cytochrome P450 3A4 (CYP3A4)
same,Transporter substrate status,BCRP,substrate
same,Transporter substrate status,OATP1B1,substrate
same,Transporter substrate status,OATP1B3,substrate
same,Transporter substrate status,OAT1,substrate
